Screens: PubChem BioAssay, several laboratories
TDP2 inh: human TDP2 enzyme inhibitors, primary screen, biochemical, epi absorbance, recombinant enzyme. Tyrosyl-DNA phosphodiesterase 2 (Homo sapiens), O95551. T5PNP hydrolysis, p-nitrophenol absorbance 415 nm. inhibition, % at 12.8 µM. AID 720702, 2013. actives 0.34% (n = 370,000);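 active = inhibition above the mean of all tested compounds plus 3 SD, set per campaign, cut at about 25% in these data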
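System: recombinant human TDP2 / Amount: 120 nM TDP2 per well / Also added: 5 mM T5PNP chromogenic substrate / Doses: 12.8 µM single point, 1% DMSO / Incubation: 2 h at 37 °C / Detection: p-Nitrophenol epi absorbance / Evaluation: % inhibition relative to enzyme-containing and enzyme-free wells / Repeats: singlicate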
UHRF1 MBD2 ctr: UHRF1 methylated DNA binding inhibitors, primary screen, counter-screen for MBD2 inhibitor project, biochemical, TR-FRET, human UHRF1, single concentration; E3 ubiquitin-protein ligase UHRF1 (Homo sapiens), Q96T88; UHRF1 binding to methylated oligo; inhibition, % at 4.4 µM; actives 0.75% (n = 370,000); AID 687016, 2013; in the data active = inhibition above about 21%;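 also: UHRF1 SRA domain binding a hemimethylated CpG hairpin DNA probe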
Casp6 inh: human caspase-6 inhibitors, primary screen, biochemical, VEID-R110 fluorescence, single point, set 2; inhibition, % at 12.5 µM; P55212; actives 0.53% (n = 350,000); purified caspase-6, Z-VEID-R110 cleavage fluorescence;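 active = mean inhibition across replicates at least about 35%, with every replicate also reaching that limit, limit read from the data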
LEDGF integ inh: blockers of LEDGF/p75-dependent integrase strand transfer – biochemical, TR-FRET, high throughput, primary screen; TR-FRET IN-LEDGF/p75 DNA integration, Eu/Cy5; inhibition, % at 3.7 µM; HIV-1 integrase (with human LEDGF/p75); actives 0.64% (n = 370,000); AID 743269, 2014;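 active = inhibition above the screen-wide mean plus 3 SD, cut at about 13% in these data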;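 also: signal is the Cy5 over europium emission ratio at 671 and 618 nm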
MBD2 inh: inhibitors of MBD2 binding to methylated DNA, primary screen, biochemical, TR-FRET, DNA-binding domain, human; Methyl-CpG-binding domain protein 2 (Homo sapiens), Q9UBB5; MBD2 binding to methylated oligonucleotide; inhibition, % at 4.4 µM; actives 0.31% (n = 370,000); AID 686964, 2013; in the data active = inhibition above about 13%
NSD2 inh: NSD2 histone methyltransferase inhibitors, primary screen, biochemical, AlphaScreen, single concentration, set 2; Histone-lysine N-methyltransferase NSD2 (Homo sapiens), O96028; NSD2 peptide methylation, 120 min; inhibition, % at 12.5 µM; actives 0.54% (n = 310,000); in the data active = inhibition above about 50%
Large screens that a line does not name were inactive. Sampled rows, rich in hits. Any-hit rate of the full collection: about 1.8%.

N#CC1=C(N)Oc2cc(O)c(Cl)cc2C1c1ccccc1F (stereo not drawn)	Casp6 inh 44
COc1ccc(N(C(=O)c2ccco2)C(C(=O)NC2CCCC2)c2ccncc2)cc1OC (stereo not drawn)	UHRF1 MBD2 ctr 23
C[C@H](O)[C@@H]1CN2CCc3c([nH]c4ccccc34)[C@@H]2C[C@@H]1N(C)C(=O)Nc1cccc2ccccc12	none (no result: NSD2 inh)
Cc1ccn2c(Cc3ccccc3)c(-c3ccc(F)cc3)nc2c1	UHRF1 MBD2 ctr 21 (no result: NSD2 inh)
Cc1ccc(S(=O)(=O)N2CCCCC2)cc1NC(=O)COC(=O)c1cccn1C	UHRF1 MBD2 ctr 40
N#Cc1c(SCC(=O)Nc2nc3ccccc3s2)sc2c(O)cc(=O)[nH]c12	Casp6 inh 60
CCc1ccc2nc3nc(C)cc(C)c3c(N)c2c1	UHRF1 MBD2 ctr 22.2
Cc1ccc(C)c(N2N=C(C(=O)OCc3nnc(-c4cccs4)o3)CCC2=O)c1	none
COCC#Cc1cnc2c(c1)C(=O)N([C@@H](C)CO)C[C@H](C)[C@H](CN(C)C(=O)C1CCC1)O2	none (no result: TDP2 inh, UHRF1 MBD2 ctr, LEDGF integ inh, MBD2 inh, NSD2 inh)
COc1cc(/C=C2\SC(=S)N(CC(=O)O)C2=O)ccc1OS(=O)(=O)c1ccc(C)cc1	UHRF1 MBD2 ctr 25.9, Casp6 inh 40.9
CO[C@@H]1CN(C)C(=O)c2ccc(NS(C)(=O)=O)cc2OC[C@H](C)N(C(=O)NC(C)C)C[C@H]1C	none (no result: TDP2 inh, UHRF1 MBD2 ctr, LEDGF integ inh, MBD2 inh, NSD2 inh)
CO[C@H]1CN(C)C(=O)c2cc(NC(=O)C3CC3)ccc2OC[C@@H](C)N(C(C)=O)C[C@H]1C	none (no result: TDP2 inh, UHRF1 MBD2 ctr, LEDGF integ inh, MBD2 inh, NSD2 inh)
COc1ccc(Cl)cc1S(=O)(=O)NC(C)C(=O)NCCCN1CCOCC1 (stereo not drawn)	none (no result: TDP2 inh, UHRF1 MBD2 ctr, Casp6 inh, LEDGF integ inh, MBD2 inh)
C[C@@H]1CN([C@@H](C)CO)C(=O)c2cc(C#CCC3CCCC3)cnc2O[C@@H]1CN(C)C(=O)CN(C)C	none (no result: TDP2 inh, UHRF1 MBD2 ctr, LEDGF integ inh, MBD2 inh, NSD2 inh)
COc1cc(C(=O)OCC(=O)c2cc(C)n(CC3CCCO3)c2C)cc(OC)c1C (stereo not drawn)	UHRF1 MBD2 ctr 21
COc1ccccc1C(=O)N1CCN(C(=O)[C@H]2O[C@@H](n3cnc4c(N)ncnc43)[C@H](O)[C@@H]2O)CC1	UHRF1 MBD2 ctr 24 (no result: NSD2 inh)
O=C(N[C@@H]1CC[C@H](CCNC(=O)C2CCCC2)O[C@H]1CO)c1ccncc1	none (no result: TDP2 inh, UHRF1 MBD2 ctr, LEDGF integ inh, MBD2 inh, NSD2 inh)
CC(NCC(O)c1ccc([N+](=O)[O-])cc1)C12CC3CC(CC(C3)C1)C2 (stereo not drawn)	UHRF1 MBD2 ctr 22
COc1ccc(NC(=O)N(C)C[C@H]2Oc3ccc(N(C)C)cc3CC(=O)N([C@@H](C)CO)C[C@@H]2C)cc1	none (no result: TDP2 inh, UHRF1 MBD2 ctr, LEDGF integ inh, MBD2 inh, NSD2 inh)
Oc1c(CN2CCOCC2)cc(CN2CCOCC2)cc1CN1CCOCC1	UHRF1 MBD2 ctr 24
C[C@@H]1CCCCO[C@H](CN(C)S(=O)(=O)c2ccccc2)[C@@H](C)CN([C@H](C)CO)C(=O)c2cc(NS(=O)(=O)c3cn(C)cn3)ccc2O1	none (no result: TDP2 inh, UHRF1 MBD2 ctr, LEDGF integ inh, MBD2 inh, NSD2 inh)
NCC12CC3CC(C1)CC(c1ccc(Cl)cc1)(C3)C2	UHRF1 MBD2 ctr 21.1
COc1cccc(C#Cc2cnc3c(c2)C(=O)N([C@@H](C)CO)C[C@H](C)[C@H](CN(C)C(=O)C2CCC2)O3)c1	UHRF1 MBD2 ctr 22 (no result: NSD2 inh)
CC(C)[C@H](NC(=O)C1CCN(S(=O)(=O)c2ccc(F)cc2)CC1)C(=O)N1CCCC1	none
CSc1cccc(NC(=S)N(CCCN2CCC(C)CC2)Cc2cccs2)c1	UHRF1 MBD2 ctr 28
CC(O)(CS(=O)(=O)Cc1ccccc1)C(=O)Nc1cccc(C(F)(F)F)c1 (stereo not drawn)	Casp6 inh 40
C[C@@H]1CN([C@@H](C)CO)C(=O)Cc2cc(NC(=O)Nc3ccc(F)cc3)ccc2O[C@H]1CN(C)C(=O)Nc1ccccc1	none (no result: TDP2 inh, UHRF1 MBD2 ctr, LEDGF integ inh, MBD2 inh, NSD2 inh)
C[C@H](CO)N1C[C@H](C)[C@@H](CN(C)C(=O)Nc2ccc(C(F)(F)F)cc2)Oc2ncc(/C=C/c3ccccc3)cc2C1=O	Casp6 inh 48 (no result: TDP2 inh, UHRF1 MBD2 ctr, LEDGF integ inh, MBD2 inh, NSD2 inh)
Cn1c(N)c(N=O)c(=O)n(C)c1=S	Casp6 inh 60.0
CCCNC(=O)C[C@H]1CC[C@@H]2[C@@H](COc3ccc(NC(=O)c4ccc5c(c4)OCO5)cc3C(=O)N2C)O1	none (no result: TDP2 inh, UHRF1 MBD2 ctr, LEDGF integ inh, MBD2 inh, NSD2 inh)
O=C(CC1CC1)N1CC2(C1)[C@H](c1ccccc1)[C@@H](CO)N2C(=O)C1CCOCC1	none (no result: TDP2 inh, UHRF1 MBD2 ctr, LEDGF integ inh, MBD2 inh, NSD2 inh)
